Measured values taken from ChEMBL document CHEMBL2169747, “Synthesis and biological properties of highly sequence-specific-alkylating N-methylpyrrole-N-methylimidazole polyamide conjugates” (J Med Chem, 2012).
The source made the active and inactive calls. The calls are words filed in the database; no cut-off is given here.

Experiments:
A549 [1] = assay: Downregulation of Q8N570 gene expression in human A549 cells at 26 nM after 12 hrs by microarray analysis relative to control; assay type: functional
Procedure, shortened: (§1)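 A549 cells (RPMI-1640, 10% heat-inactivated FBS, penicillin/streptomycin, 37 °C, 5% CO2) seeded at 4 × 10^5 per 60 mm dish. Exposed 12 h to conjugate at 21, 26, 34 or 100 nM in medium with 0.1% DMSO, against 0.1% DMSO control. Whole-genome (~25 000 genes) expression profiled by microarray.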

A549 [2] = assay: Upregulation of PPM1D gene expression in human A549 cells at 26 nM after 12 hrs by microarray analysis relative to control; assay type: functional
Procedure, shortened: (§2)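 4 ×10^5 A549 cells seeded per 60 mm dish and treated 12 h with conjugate (21, 26, 34 or 100 nM) in medium; control medium contained 0.1% DMSO, with conjugates added as 0.1% DMSO solutions. Whole human genome (~25 000 genes) expression profiled by microarray against the DMSO control. A549 culture: RPMI-1640 with 10% heat-inactivated FBS, penicillin/streptomycin, 37 °C, 5% CO2.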

A549 [3] = assay: Upregulation of HES2 gene expression in human A549 cells at 26 nM after 12 hrs by microarray analysis relative to control; assay type: functional; procedure, shortened: as §2
A549 [4] = assay: Downregulation of MYCBP2 gene expression in human A549 cells at 26 nM after 12 hrs by microarray analysis relative to control; assay type: functional
Procedure, shortened: (§3)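 A549 cells, 4 × 10^5 per 60 mm dish, were exposed to conjugate for 12 h in medium with 0.1% DMSO; vehicle control was 0.1% DMSO. Whole human genome (~25 000 genes) expression was profiled by microarray and expression compared with the control.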

A549 [5] = assay: Downregulation of CTTNBP2 gene expression in human A549 cells at 26 nM after 12 hrs by microarray analysis relative to control; assay type: functional; procedure, shortened: as §3
A549 [6] = assay: Downregulation of NP_940865.1 gene expression in human A549 cells at 26 nM after 12 hrs by microarray analysis relative to control; assay type: functional; procedure, shortened: as §1
A549 [7] = assay: Downregulation of PTPRK gene expression in human A549 cells at 26 nM after 12 hrs by microarray analysis relative to control; assay type: functional; procedure, shortened: as §1
A549 [8] = assay: Downregulation of Q9Y6Z5 gene expression in human A549 cells at 26 nM after 12 hrs by microarray analysis relative to control; assay type: functional; procedure, shortened: as §1
A549 [9] = assay: Downregulation of SEMA3E gene expression in human A549 cells at 26 nM after 12 hrs by microarray analysis relative to control; assay type: functional; procedure, shortened: as §1
DU-145 = assay: Antitumor activity against human DU145 cells xenografted in BALB/c-nu/nu mouse assessed as effect on tumor growth at 1.6 mg/kg, iv administered as liposomal conjugate for 14 days; assay type: functional, organism-based; set-up: dose 1.6 mg/kg
Procedure, shortened: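 Male BALB/c-nu/nu mice (5 weeks, 15−22 g) with subcutaneous right-subaxillary A549 or DU145 xenografts (3 × 10^6 cells/mouse), grouped by tumor size. Liposomes were made from a lipid film hydrated in water and bath-sonicated 2 h, giving 330 μg/mL conjugate in 17 mM lipid. A single 125 μL intravenous dose (41 μg/mouse) was given on day 0. Tumor size and weight were read every other day for 14 days. n = 5 or 6.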

A549 [10] = assay: Upregulation of BBC3 gene expression in human A549 cells at 26 nM after 12 hrs by microarray analysis relative to control; assay type: functional; procedure, shortened: as §1
A549 [11] = assay: Upregulation of RRAD gene expression in human A549 cells at 26 nM after 12 hrs by microarray analysis relative to control; assay type: functional; procedure, shortened: as §2
A549 [12] = assay: Downregulation of HIST1H2AC gene expression in human A549 cells at 26 nM after 12 hrs by microarray analysis relative to control; assay type: functional; procedure, shortened: as §3
A549 [13] = assay: Downregulation of DPYD gene expression in human A549 cells at 26 nM after 12 hrs by microarray analysis relative to control; assay type: functional; procedure, shortened: as §3
A549 [14] = assay: Downregulation of ADH1A gene expression in human A549 cells at 26 nM after 12 hrs by microarray analysis relative to control; assay type: functional; procedure, shortened: as §3
A549 [15] = assay: Upregulation of GADD45A gene expression in human A549 cells at 26 nM after 12 hrs by microarray analysis relative to control; assay type: functional; procedure, shortened: as §2
A549 [16] = assay: Downregulation of EPM2A gene expression in human A549 cells at 26 nM after 12 hrs by microarray analysis relative to control; assay type: functional; procedure, shortened: as §3
A549 [17] = assay: Downregulation of XP_375606.2 gene expression in human A549 cells at 26 nM after 12 hrs by microarray analysis relative to control; assay type: functional; procedure, shortened: as §1
A549 [18] = assay: Downregulation of NBEA gene expression in human A549 cells at 26 nM after 12 hrs by microarray analysis relative to control; assay type: functional; procedure, shortened: as §3
A549 [19] = assay: Upregulation of NP_997213.1 gene expression in human A549 cells at 34 nM after 12 hrs by microarray analysis relative to control; assay type: functional; procedure, shortened: as §2
A549 [20] = assay: Downregulation of SIPA1L1 gene expression in human A549 cells at 34 nM after 12 hrs by microarray analysis relative to control; assay type: functional; procedure, shortened: as §1
A549 [21] = assay: Downregulation of ZNF407 gene expression in human A549 cells at 34 nM after 12 hrs by microarray analysis relative to control; assay type: functional; procedure, shortened: as §1
A549 [22] = assay: Upregulation of HES2 gene expression in human A549 cells at 34 nM after 12 hrs by microarray analysis relative to control; assay type: functional; procedure, shortened: as §2
A549 [23] = assay: Downregulation of PTPRK gene expression in human A549 cells at 34 nM after 12 hrs by microarray analysis relative to control; assay type: functional; procedure, shortened: as §1
A549 [24] = assay: Downregulation of RABGAP1L gene expression in human A549 cells at 34 nM after 12 hrs by microarray analysis relative to control; assay type: functional; procedure, shortened: as §1
A549 [25] = assay: Upregulation of GADD45A gene expression in human A549 cells at 34 nM after 12 hrs by microarray analysis relative to control; assay type: functional; procedure, shortened: as §2
A549 [26] = assay: Upregulation of BBC3 gene expression in human A549 cells at 34 nM after 12 hrs by microarray analysis relative to control; assay type: functional; procedure, shortened: as §1
A549 [27] = assay: Upregulation of CDKN1A gene expression in human A549 cells at 34 nM after 12 hrs by microarray analysis relative to control; assay type: functional; procedure, shortened: as §2
A549 [28] = assay: Downregulation of GTDC1 gene expression in human A549 cells at 34 nM after 12 hrs by microarray analysis relative to control; assay type: functional; procedure, shortened: as §3
A549 [29] = assay: Downregulation of GPX6 gene expression in human A549 cells at 34 nM after 12 hrs by microarray analysis relative to control; assay type: functional; procedure, shortened: as §3
A549 [30] = assay: Downregulation of Q9P223 gene expression in human A549 cells at 34 nM after 12 hrs by microarray analysis relative to control; assay type: functional; procedure, shortened: as §1
A549 [31] = assay: Downregulation of SMYD3 gene expression in human A549 cells at 34 nM after 12 hrs by microarray analysis relative to control; assay type: functional; procedure, shortened: as §1
A549 [32] = assay: Downregulation of ZNF291 gene expression in human A549 cells at 34 nM after 12 hrs by microarray analysis relative to control; assay type: functional; procedure, shortened: as §1
A549 [33] = assay: Downregulation of NP_001027.2 gene expression in human A549 cells at 34 nM after 12 hrs by microarray analysis relative to control; assay type: functional; procedure, shortened: as §3
A549 [34] = assay: Downregulation of NBEA gene expression in human A549 cells at 34 nM after 12 hrs by microarray analysis relative to control; assay type: functional; procedure, shortened: as §3

## CC(=O)Nc1cn(C)c(C(=O)Nc2cc(C(=O)Nc3cc(C(=O)NCCC(=O)Nc4cc(C(=O)NCCCC(=O)Nc5cc(C(=O)NCCC(=O)Nc6cn(C)c(C(=O)Nc7ccc8[nH]c(C(=O)N9CC(CCl)c%10c9cc(O)c9ccccc%109)cc8c7)n6)n(C)c5)n(C)c4)n(C)c3)n(C)c2)n1 (racemic)
A549 [1]
  fold change (FC): 0.283
A549 [2]
  fold change (FC): 5.7
A549 [3]
  fold change (FC): 9.4
A549 [4]
  fold change (FC): 0.338
A549 [5]
  fold change (FC): 0.36
A549 [6]
  fold change (FC): 0.322
A549 [7]
  fold change (FC): 0.257
A549 [8]
  fold change (FC): 0.356
A549 [9]
  fold change (FC): 0.353
DU-145
  Activity: Active
A549 [10]
  fold change (FC): 9.4
A549 [11]
  fold change (FC): 6
A549 [12]
  fold change (FC): 0.362
A549 [13]
  fold change (FC): 0.115
A549 [14]
  fold change (FC): 0.317
A549 [15]
  fold change (FC): 7
A549 [16]
  fold change (FC): 0.353
A549 [17]
  fold change (FC): 0.35
A549 [18]
  fold change (FC): 0.339

## CC(=O)Nc1cn(C)c(C(=O)Nc2cn(C)c(C(=O)Nc3cc(C(=O)NCCC(=O)Nc4cc(C(=O)NCCCC(=O)Nc5cn(C)c(C(=O)NCCC(=O)Nc6cn(C)c(C(=O)Nc7ccc8[nH]c(C(=O)N9CC(CCl)c%10c9cc(O)c9ccccc%109)cc8c7)n6)n5)n(C)c4)n(C)c3)n2)n1 (racemic)
A549 [19]
  fold change (FC): 6
A549 [20]
  fold change (FC): 0.309
A549 [21]
  fold change (FC): 0.241
A549 [22]
  fold change (FC): 8.2
A549 [23]
  fold change (FC): 0.189
A549 [24]
  fold change (FC): 0.276
A549 [25]
  fold change (FC): 5.9
A549 [26]
  fold change (FC): 8.5
A549 [27]
  fold change (FC): 7.8
A549 [28]
  fold change (FC): 0.307
A549 [29]
  fold change (FC): 0.322
A549 [30]
  fold change (FC): 0.258
A549 [31]
  fold change (FC): 0.291
A549 [32]
  fold change (FC): 0.311
A549 [33]
  fold change (FC): 0.313
A549 [34]
  fold change (FC): 0.152
